Source: ChEMBL document CHEMBL4257448, “Deciphering the origins of molecular toxicity of combretastatin A4 and its glycoconjugates: interactions with major drug transporters and their safety profiles in vitro and in vivo” (Medchemcomm, 2017)
Converted amounts (≈) assume the structure as drawn. The source made the active and inactive calls. The calls are words filed in the database; no cut-off is given here.

Key:
[1] = Aqueous solubility of the compound after 1 hrs by HPLC-UV method; format: physicochemical; settings: deionized water
How it was run: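 Shaken in tubes at 25 °C for 1 h, protected from light, then filtered through 0.2 μm filters; filtrate diluted in deionized water and quantified by reversed-phase HPLC-UV (C18 column, room temperature, methanol/water 70:30 v/v, 1.0 mL min−1).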

[2] = system: HT-29; assay: Cytotoxicity against human HT-29 cells assessed as reduction in cell viability after 72 hrs by MTT assay; format: functional, cell-based; settings: HT-29, 72 h
How it was run: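 HT29 cells were cultured in RPMI-1640 with glutamine and 10% FBS, seeded at 2000–7500 cells/well, and exposed for 72 h to drug in DMSO (final DMSO <0.1%). MTT was added at 0.83 mg mL−1 final and incubated overnight, then cells were lysed in SDS/HCl and read at 570 nm. Survival was expressed as percent of drug-free control; five replicate wells.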

[3] = system: DU-145; assay: Cytotoxicity against human DU145 cells assessed as reduction in cell viability up to 20 uM after 24 hrs by MTT assay; format: functional, cell-based
How it was run: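 Cells were grown as adherent monolayers at 37 °C in 5% CO2: SKOV3 in advanced DMEM, DU145 and MB231 in RPMI-1640 with glutamine and 10% FBS. They were seeded at 2000–7500 cells/well, treated on day 1 for 24 h with drug in DMSO (final DMSO <0.1%), then given MTT at 0.83 mg mL−1 final overnight. After SDS/HCl lysis, A570 was read as percent of drug-free control; five replicate wells.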

[4] = biological target: T1, Solute carrier family 22 member 6 (Homo sapiens, UniProt Q4U2R8); assay: Inhibition of human OAT1 expressed in HEK293 cells assessed as 6-CF uptake after 5 mins by fluorescence assay; format: cell-based; settings: for inhibition (INH): human, hek293, 5 min
T1 sequence (Q4U2R8 whole entry): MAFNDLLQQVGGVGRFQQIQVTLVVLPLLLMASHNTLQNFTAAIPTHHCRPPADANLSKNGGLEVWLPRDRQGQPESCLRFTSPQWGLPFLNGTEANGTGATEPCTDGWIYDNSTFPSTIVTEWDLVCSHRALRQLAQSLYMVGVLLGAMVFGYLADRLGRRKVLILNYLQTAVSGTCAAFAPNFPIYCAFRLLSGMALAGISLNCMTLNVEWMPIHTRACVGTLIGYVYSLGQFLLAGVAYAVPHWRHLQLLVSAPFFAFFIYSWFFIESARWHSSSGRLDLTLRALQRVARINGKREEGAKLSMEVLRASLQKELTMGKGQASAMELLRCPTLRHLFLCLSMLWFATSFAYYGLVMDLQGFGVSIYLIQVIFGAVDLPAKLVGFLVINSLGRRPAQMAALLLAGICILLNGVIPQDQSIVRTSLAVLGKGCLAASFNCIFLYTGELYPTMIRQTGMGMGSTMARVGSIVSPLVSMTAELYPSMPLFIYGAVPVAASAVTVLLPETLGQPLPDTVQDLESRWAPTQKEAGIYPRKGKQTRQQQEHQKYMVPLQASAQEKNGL
How it was run: (§1)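 Stably transfected HEK293 cells (human OAT1, OAT3, OCT1, OCT2, OATP1B3, OATP2B1) and mock cells were assayed 16 h after seeding in HEPES uptake buffer, pH 7.2, with fluorescent probe ± compound. Incubation was 5 min for OAT1/3 and OATPs, and 10 min for OCT1/2. Reference inhibitors were probenecid (OATs), quinine (OCTs) and rifampicin (OATPs). Uptake was stopped with ice-cold PBS and cells were lysed in Tris/Triton. Fluorescence was normalised to BCA protein; triplicates, repeated 2–3 times.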

[5] = biological target: T2, Solute carrier organic anion transporter family member 1B3 (Homo sapiens, UniProt Q9NPD5); assay: Inhibition of human OATP1B3 expressed in HEK293 cells assessed as FMTX uptake after 5 mins by fluorescence assay; format: cell-based; settings: for inhibition (INH): human, hek293, 5 min; how it was run: as §1
T2 sequence (Q9NPD5 whole entry): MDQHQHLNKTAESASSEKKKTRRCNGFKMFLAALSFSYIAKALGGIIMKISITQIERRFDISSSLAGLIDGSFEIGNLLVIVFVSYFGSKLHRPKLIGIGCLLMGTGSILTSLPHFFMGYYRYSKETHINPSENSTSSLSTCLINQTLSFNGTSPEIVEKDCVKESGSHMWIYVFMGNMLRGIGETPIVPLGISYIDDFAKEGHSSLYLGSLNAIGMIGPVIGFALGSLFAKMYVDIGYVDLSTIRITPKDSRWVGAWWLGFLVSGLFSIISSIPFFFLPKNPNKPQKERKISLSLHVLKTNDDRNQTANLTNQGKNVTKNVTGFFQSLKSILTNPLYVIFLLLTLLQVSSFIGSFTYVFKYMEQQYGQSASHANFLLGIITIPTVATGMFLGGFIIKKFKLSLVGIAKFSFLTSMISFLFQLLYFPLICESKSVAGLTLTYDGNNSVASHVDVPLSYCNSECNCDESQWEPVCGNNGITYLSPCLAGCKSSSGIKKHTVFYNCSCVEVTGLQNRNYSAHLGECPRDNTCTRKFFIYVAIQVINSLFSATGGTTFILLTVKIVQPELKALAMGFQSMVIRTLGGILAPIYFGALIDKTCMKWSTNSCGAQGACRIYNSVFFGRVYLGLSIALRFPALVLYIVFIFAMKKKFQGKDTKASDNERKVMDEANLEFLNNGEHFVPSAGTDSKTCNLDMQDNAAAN

[6] = biological target: T3, Solute carrier family 22 member 2 (Homo sapiens, UniProt O15244); assay: Inhibition of human OCT2 expressed in HEK293 cells assessed as Asp+ uptake after 10 mins by fluorescence assay; format: cell-based; settings: for inhibition (INH): human, hek293, 10 min; how it was run: as §1
T3 sequence (O15244 whole entry): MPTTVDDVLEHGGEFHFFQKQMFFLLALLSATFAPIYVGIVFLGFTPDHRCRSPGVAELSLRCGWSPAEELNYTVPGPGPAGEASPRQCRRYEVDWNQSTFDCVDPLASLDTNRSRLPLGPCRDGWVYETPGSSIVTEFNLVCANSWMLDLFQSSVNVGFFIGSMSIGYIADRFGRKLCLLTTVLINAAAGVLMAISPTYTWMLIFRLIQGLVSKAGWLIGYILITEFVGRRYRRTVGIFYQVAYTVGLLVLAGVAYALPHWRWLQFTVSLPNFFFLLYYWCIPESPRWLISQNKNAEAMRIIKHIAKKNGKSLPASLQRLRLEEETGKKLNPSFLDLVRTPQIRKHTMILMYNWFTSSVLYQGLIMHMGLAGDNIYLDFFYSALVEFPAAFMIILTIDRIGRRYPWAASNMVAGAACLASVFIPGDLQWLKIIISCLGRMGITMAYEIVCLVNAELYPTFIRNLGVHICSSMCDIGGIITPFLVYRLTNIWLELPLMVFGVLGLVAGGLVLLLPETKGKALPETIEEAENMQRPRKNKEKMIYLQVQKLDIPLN

[7] = system: HEK293; assay: Toxicity in HEK293 cells assessed as effect on total protein up to 200 uM after 10 mins; format: cell-based; settings: human, hek293, 10 min
How it was run: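 HEK293-mock cells were exposed to 100 or 200 μM for 10 min, and total cellular protein was then measured.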

| SMILES | solubility at 1 h [1] [µg/mL] | IC50 [2] [µM] | Activity [3] | IC50 [4] [µM] | inhibition (INH) [4] | IC50 [5] [µM] | inhibition (INH) [5] | IC50 [6] [µM] | inhibition (INH) [6] | Activity [7] |
| --- | --- | --- | --- | --- | --- | --- | --- | --- | --- | --- |
| COc1ccc(/C=C\c2cc(OC)c(OC)c(OC)c2)cc1O [COMBRETASTATIN A4] | 3 (≈ 9.48 µM) | 0.72 | Active | 41.4 | Dose-dependent effect | 195 | Dose-dependent effect | 61.9 | Dose-dependent effect | Non-Toxic |
| COc1ccc(/C=C\c2cc(OC)c(OC)c(OC)c2)cc1O[C@@H]1O[C@H](CO)[C@@H](O)[C@H](O)[C@H]1O | 1830 (≈ 3820 µM) | 6.91 | Active | > 200 | Dose-dependent effect | > 200 | Dose-dependent effect | > 200 | Dose-dependent effect | Non-Toxic |
